Reference: ChEMBL document CHEMBL3745678, “Novel β-Carboline/Hydroxamic Acid Hybrids Targeting Both Histone Deacetylase and DNA Display High Anticancer Activity via Regulation of the p53 Signaling Pathway” (J Med Chem, 2015)
Active and inactive are the calls of the source. The rule behind the calls is not given here.

Key:
HCT-116 [1] = experiment: Induction of DNA damage in human HCT116 cells assessed as histone H2AX phosphorylation at S139 after 12 hrs by western blot analysis; type: functional, cell-based
Outline: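 DNA-damage marker. HCT116 cells treated 12 h with compound or vehicle. Lysates immunoblotted with anti-H2AX S139ph, and β-actin served as the control. Relative levels were obtained by densitometric scanning; means ± SD of three separate experiments.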

[2] = target: Cellular tumor antigen p53 (Homo sapiens) (UniProt P04637); experiment: Activation of p53 in human HCT116 cells assessed as p53 phosphorylation at ser15 residue at 0.1 to 5 uM after 12 hrs by western blot analysis; type: cell-based; conditions: HCT-116
Outline: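 HCT116 cells exposed 12 h to compound or vehicle, then lysed on ice in PBS with 1% NP-40, 0.5% deoxycholate, 0.1% SDS and protease inhibitors. Up to 50 µg protein run on SDS-PAGE and immunoblotted for phospho-p53 (Ser15), p53 and p21. Bands quantified by densitometry against β-actin; mean ± SD of three experiments.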

[3] = Acute toxicity in ICR mouse assessed as survival rate at 585.9 mg/kg, ip measured on day 14; type: organism-based; conditions: in vivo
Outline: (§1)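 Female ICR mice, single intraperitoneal injection at 585.9, 468.8, […], 300 or 240 mg/kg, or vehicle control, n = 10 per group. Deaths counted at 1 h, 4 h, daily on days 1-4 and over days 5-14. Eating, drinking, body weight and activity observed for 14 days, with survival (%) taken on day 14. LD50 calculated from mortality.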

Mus musculus [4] = experiment: Acute toxicity in ICR mouse assessed as abnormality in eating at 240 mg/kg, ip measured for 14 days; type: organism-based; conditions: in vivo, 336 h; outline: as §1
Mus musculus [5] = experiment: Acute toxicity in ICR mouse assessed as body weight change at 240 mg/kg, ip measured for 14 days; type: organism-based; conditions: in vivo, 336 h; outline: as §1
[6] = Antitumor activity against human HCT116 cells xenografted in BALB/c mouse assessed as tumor growth inhibition at 90 mg/kg, po measured twice per week over 22 days; type: functional; conditions: HCT-116, po, 528 h, read-out: TGI
Mus musculus [7] = experiment: Toxicity in BALB/c mouse xenografted with human HCT116 cells assessed as body weight change at 45 mg/kg, ip measured twice per week over 22 days; type: organism-based, HCT-116; conditions: in vivo, 528 h
Mus musculus [8] = experiment: Toxicity in BALB/c mouse xenografted with human HCT116 cells assessed as body weight change at 90 mg/kg, po measured twice per week over 22 days; type: organism-based, HCT-116; conditions: in vivo, 528 h
HCT-116 [9] = experiment: Antitumor activity against human HCT116 cells xenografted in BALB/c mouse assessed as tumor growth inhibition at 45 and 90 mg/kg, ip measured twice per week over 22 days; type: functional, organism-based
Mus musculus [10] = experiment: Acute toxicity in ICR mouse assessed as death at 240 to 585.9 mg/kg, ip measured after 4 hrs; type: organism-based; conditions: in vivo; outline: as §1
Mus musculus [11] = experiment: Acute toxicity in ICR mouse assessed as death at 240 to 375 mg/kg, ip measured after 2 days; type: organism-based; conditions: in vivo, 48 h; outline: as §1
Mus musculus [12] = experiment: Acute toxicity in ICR mouse assessed as death at 240 mg/kg, ip measured after 4 days; type: organism-based; conditions: in vivo, 96 h; outline: as §1
Histone deacetylase = experiment: Inhibition of HDAC in human HeLa cell nuclear extract using Boc-Lys (Ac)-AMC as substrate after 60 mins by fluorometric analysis; type: cell-based
[13] = Antiproliferative activity against human HCT116 cells assessed as cell viability after 48 hrs by MTT assay; type: functional, cell-based, HCT-116; conditions: Homo sapiens, HCT-116, 48 h
[14] = Antiproliferative activity against human SW620 cells assessed as cell viability after 48 hrs by MTT assay; type: functional, cell-based; conditions: SW-620, 48 h
LoVo = experiment: Antiproliferative activity against human LoVo cells assessed as cell viability after 48 hrs by MTT assay; type: functional, cell-based
HCT-116 [15] = experiment: Potency index, ratio of SAHA IC50 to compound IC50 for human HCT116 cells; type: functional
Outline: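 HCT116 cells seeded at 10^4 cells/ml and adhered overnight, then treated 48 h over a concentration series with 0.1% DMSO as control. MTT readout; IC50 derived from inhibition % = (1 − OD treated/OD control) × 100, three independent measurements. Index = SAHA IC50 ÷ compound IC50.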

[16] = Cytotoxicity against rat IEC-18 cells assessed as survival at 5 uM after 48 hrs by MTT assay; type: cell-based; conditions: iec-18, 48 h
Outline: (§2)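 HCT116 and rat IEC-18 cells incubated 48 h over a 0–5 µM range. Viability measured by MTT and expressed as % of control. GI50 taken from the inhibition curves; three independent experiments.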

HCT-116 [17] = experiment: Selectivity index, ratio of GI50 for rat IEC-18 cells to GI50 for human HCT116 cells; type: functional; outline: as §2
HCT-116 [18] = experiment: Induction of apoptosis in human HCT116 cells at 5 uM after 48 hrs by annexin V-FITC/propidium iodide staining-based flow cytometric analysis; type: functional
Outline: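 HCT116 cells cultured overnight, then exposed in triplicate for 48 h to 0.1, 1.0 or 5.0 µM, SAHA 5.0 µM or vehicle. Stained with FITC-Annexin V/PI for 15 min at room temperature.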

[19] = Upregulation of Bax expression in human HCT116 cells after 48 hrs by western blot analysis; type: functional, cell-based; conditions: HCT-116
Outline: (§3)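 HCT116 cells treated 48 h with or without compound. Western blots probed for Bax, Bcl-2, cleaved caspase-3 and PARP. Band intensities relative to β-actin by densitometry; means ± SD from three separate experiments.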

[20] = Downregulation of Bcl2 expression in human HCT116 cells after 48 hrs by western blot analysis; type: functional, cell-based; conditions: HCT-116; outline: as §3
HCT-116 [21] = experiment: Induction of PARP cleavage in human HCT116 cells at 1 to 5 uM after 48 hrs by western blot analysis; type: functional, cell-based; outline: as §3
HCT-116 [22] = experiment: Induction of caspase-3 cleavage in human HCT116 cells at 1 to 5 uM after 48 hrs by western blot analysis; type: functional, cell-based; outline: as §3
HDAC6 (Homo sapiens) = experiment: Selectivity index, ratio of IC50 for human recombinant HDAC8 to IC50 for human recombinant HDAC6
Histone deacetylase 8 = target: T1, Histone deacetylase 8 (Homo sapiens, UniProt Q9BY41); experiment: Inhibition of recombinant human HDAC8 using Boc-Lys (Ac)-AMC as substrate after 60 mins by fluorometric analysis
T1 sequence (Q9BY41 whole entry): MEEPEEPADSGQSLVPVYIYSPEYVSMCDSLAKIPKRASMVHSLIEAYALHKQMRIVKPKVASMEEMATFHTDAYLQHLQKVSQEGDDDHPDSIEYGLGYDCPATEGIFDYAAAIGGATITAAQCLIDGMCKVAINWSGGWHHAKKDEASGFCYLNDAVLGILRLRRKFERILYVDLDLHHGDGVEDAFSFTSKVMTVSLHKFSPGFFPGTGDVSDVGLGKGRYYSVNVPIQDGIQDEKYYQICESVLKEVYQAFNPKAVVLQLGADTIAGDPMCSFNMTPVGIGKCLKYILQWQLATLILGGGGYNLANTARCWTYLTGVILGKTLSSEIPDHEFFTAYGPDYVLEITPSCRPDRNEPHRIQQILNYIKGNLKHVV

Chain of Cellular tumor antigen p53 (Homo sapiens) (P04637 whole entry, looked up): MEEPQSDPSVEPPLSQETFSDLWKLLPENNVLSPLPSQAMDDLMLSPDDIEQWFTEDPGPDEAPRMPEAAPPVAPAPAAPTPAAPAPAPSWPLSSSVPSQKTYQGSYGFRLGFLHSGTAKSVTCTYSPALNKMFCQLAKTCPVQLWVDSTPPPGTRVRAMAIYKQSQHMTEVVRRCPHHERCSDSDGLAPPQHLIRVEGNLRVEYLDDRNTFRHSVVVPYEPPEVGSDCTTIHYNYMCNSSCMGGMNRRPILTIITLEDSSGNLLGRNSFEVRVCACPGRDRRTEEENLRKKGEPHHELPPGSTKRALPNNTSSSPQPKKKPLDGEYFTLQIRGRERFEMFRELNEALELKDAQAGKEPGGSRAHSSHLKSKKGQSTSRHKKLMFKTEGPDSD

Compound: COc1ccc(-c2nc(NC(=O)NCCCC(=O)NO)cc3c2[nH]c2ccccc23)cc1
- Activity (HCT-116 [1]): Dose-dependent effect
- Activity [2]: Active
- survival at 14 day [3]: 30%
- Activity (Mus musculus [4]): Non-toxic
- Activity (Mus musculus [5]): Non-toxic
- inhibition in vivo at 90 mg/kg [6]: 61.6%
- Activity (Mus musculus [7]): Non-toxic
- Activity (Mus musculus [8]): Non-toxic
- TGI (HCT-116 [9]): Active
- Activity (Mus musculus [10]): Non-toxic
- Activity (Mus musculus [11]): Non-toxic
- Activity (Mus musculus [12]): Non-toxic
- IC50 (Histone deacetylase): 270 nM
- GI50 [13]: 1170 nM
- IC50 [13]: 830 nM
- IC50 [14]: 940 nM
- IC50 (LoVo): 1630 nM
- Ratio IC50 (HCT-116 [15]): 7
- Activity [16]: Non-toxic
- RatioGI50 (HCT-116 [17]): 5
- Activity (HCT-116 [18]): 73.9%
- Activity [19]: Dose-dependent effect
- Activity [20]: Dose-dependent effect
- Activity (HCT-116 [21]): Active
- Activity (HCT-116 [22]): Active
- Ratio IC50 (HDAC6 (Homo sapiens)): 5
- IC50 (Histone deacetylase 8): 160 nM
